According to PMC4161670 (Molecular Psychiatry, 2014):
Bridge positions count the residues as written; N and C are the ends. Ends that are not written are not given here.

How the values were obtained:
[1] = cited from earlier work
5XFAD mice = experiment: Serum Aβ after a single injection; type: in vivo, mouse
Outline: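 Female 5XFAD mice got a single i.p. injection of test compound or PBS. Serum was drawn before and after injection. Aβ1–42 was measured by sandwich ELISA: 21F12 capture, biotinylated N-terminal detection, streptavidin-alkaline phosphatase and a fluorescent substrate. Samples were diluted twofold to fivefold. Lowest detection level was 1.6 pg ml−1, from a standard curve.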

recombinant BACE1 = recombinant BACE1 (Homo sapiens, UniProt P56817); experiment: In vitro BACE1 activity assay; type: biochemical
Dutch APP mice = experiment: Serum Aβ after a single injection; type: in vivo, mouse; settings: single i.p. 200 μg kg^-1
Tg2576 mice = experiment: APP processing in brain; type: in vivo, mouse; settings: Tg2576, chronic treatment, western blot 6E10, n = 6 per group
Outline: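 Tg2576 females, 9 months old, given test compound at 200 μg kg−1 i.p. or PBS once daily for 10 weeks; n=6 per group for blots. Brain proteins were fractionated into TBS-soluble, TBS-X and formic acid fractions. Reduced SDS-PAGE and western blot used human APP-specific 6E10. Full-length APP and C99 were quantitated from the TBS-X fraction and sAPP from the TBS-soluble fraction. Mean±s.e.; t-tests.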

[2] = cited from earlier work; remark: listed apart in the source

Chain of recombinant BACE1 (P56817 46-501, species assumed): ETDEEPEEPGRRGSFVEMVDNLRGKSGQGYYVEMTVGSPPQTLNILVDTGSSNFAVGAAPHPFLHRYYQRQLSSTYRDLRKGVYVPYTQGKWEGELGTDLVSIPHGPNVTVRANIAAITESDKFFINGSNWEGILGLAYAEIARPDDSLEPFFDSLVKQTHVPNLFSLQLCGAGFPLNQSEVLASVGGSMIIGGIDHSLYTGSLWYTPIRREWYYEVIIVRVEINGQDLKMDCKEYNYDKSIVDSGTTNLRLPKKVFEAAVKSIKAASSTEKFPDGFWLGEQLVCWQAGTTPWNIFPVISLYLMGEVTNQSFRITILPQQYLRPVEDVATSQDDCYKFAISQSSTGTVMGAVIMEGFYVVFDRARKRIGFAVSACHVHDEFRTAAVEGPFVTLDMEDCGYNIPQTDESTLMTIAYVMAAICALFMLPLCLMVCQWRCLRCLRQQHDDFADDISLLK

Row | Substance | passage of the blood-brain barrier (in words) [1] | change of serum Aβ after i.c.v. versus i.p. injection (in words) (5XFAD mice; single i.c.v. 200 μg kg^-1 vs single i.p. 200 μg kg^-1, P=0.03) | change of serum Aβ1-42 and Aβ1-40 after one injection (in words) (5XFAD mice; single i.p. 200 μg kg^-1) | dose dependence of serum Aβ1-42 change after challenge (in words) (5XFAD mice; single i.p. challenge, Figure 3e) | inhibition of BACE1 activity (recombinant BACE1; purified BACE1, dose-dependent, concentration not given) | change of serum Aβ1-40 and Aβ1-42 after one injection (in words) (Dutch APP mice) | level of APP fragment C99 in brain versus controls (in words) (Tg2576 mice) | aggregation (in words) [2] | ability to inhibit BACE1 activity (in words) (recombinant BACE1; purified BACE1, same assay as amylin)
1 | Amylin (KCNTATCATQRLANFLVHSSNNFGAILSSTNVGSNTY; not fully specified (C-terminus, bridges); cysteine pairing not given here; UniProt P10997 34-70, looked up) | passes through the blood–brain barrier (BBB) easily | much greater surge of Aβ in serum than a peripheral i.p. injection | increased level of Aβ1–42 but not of Aβ1–40 in serum | dose dependent | 70% | provoked a surge of Aβ1–40 but not of Aβ1–42 in the blood | lower levels of the APP processing fragments C99 |  | 
2 | Pramlintide (KCNTATCATQRLANFLVHSSNNFGPILPPTNVGSNTY-NH2; disulfide 2-7; chains of the INN, looked up) |  |  |  |  |  |  | did not reduce C99 levels | does not form aggregates | little or no ability to inhibit BACE1 activity
